Measurements reported in ChEMBL document CHEMBL1121923, “N2- and C-7 substituted actinomycin D analogues: synthesis, DNA-binding affinity, and biochemical and biological properties. Structure-activity relationship” (J Med Chem, 1981).
≈ marks a conversion by molar mass, not a printed value.

How the values were obtained:
[1] = test system: P388; test: Percent of increased life span of P388 cells implanted CDF1 male mice; type: functional, Mus musculus
In short: (§1)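 CDF1 male mice, groups of seven, given 10^6 P388 cells ip on day 0; drug ip in 5% DMSO–saline on days 1, 5 and 9; controls received vehicle; range of doses tested, optimal nontoxic dose listed; median survival time; %ILS = (treated − control)/control × 100; average of two or more experiments.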

[2] = test system: P388; test: Concentration required for 50% inhibition of incorporation of labeled uridine by P388 cells for the synthesis of RNA (in vitro); type: functional; conditions: Mus musculus, read-out: ED50 (the source's name)
[3] = test system: P388; test: Concentration required for 50% inhibition of incorporation of labeled thymidine by p388 cells for synthesis of DNA (in vitro); type: functional; conditions: Mus musculus, read-out: ED50 (the source's name)
[4] = test system: P388; test: Optimal dose for antitumor activity was measured in P388 cells of CDF1 male mice in vivo; Highest dose tested; type: functional, Mus musculus; in short: as §1
[5] = test system: CCRF-CEM; test: In vitro antitumor activity against human lymphoblastic leukemia cells.; type: functional; conditions: read-out: ID50 (the source's name)
In short: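 Human lymphoblastic leukemia CCRF-CEM cells grown in suspension culture; growth inhibition in vitro; ID50 (ng/mL) reported as the 50% inhibitory dose.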

[6] = test system: P388; test: Median survival time of the P388 cells implanted CDF1 male mice in vivo; type: functional, Mus musculus; in short: as §1
[7] = test system: Calf thymus DNA; test: Apparent binding constant against calf thymus DNA-drug complex; Not measurable; type: nucleic-acid assay; conditions: Bos taurus
In short: (§2)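 Calf thymus DNA; spectral titration; binding isotherms in 0.01 M phosphate buffer, pH 7.0, 20 °C; Kapp (per base pair) and Bapp (drug binding sites per base pair) taken from Scatchard plot.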

[8] = test system: P388; test: Concentration required for 50% inhibition of incorporation of labeled thymidine by p388 cells for synthesis of DNA (in vitro); e indicates values are high and variable; type: functional, cell-based; conditions: Mus musculus
[9] = test system: P388; test: Concentration required for 50% inhibition of incorporation of labeled uridine by P388 cells for the synthesis of RNA (in vitro); e indicates values are high and variable; type: functional, cell-based; conditions: Mus musculus
[10] = test system: Calf thymus DNA; test: Apparent number of binding sites per base pairs in DNA; Not measurable; type: nucleic-acid assay; conditions: Bos taurus; in short: as §2
[11] = test system: Calf thymus DNA; test: Apparent binding constant calf thymus DNA-drug complex; type: nucleic-acid assay; conditions: Bos taurus; in short: as §2

| SMILES | ILS [1] | EC50 [2] | EC50 [3] | Highest dose tested [4] | IC50 [5] | MST [6] | K app [7] | ED50 [8] | ED50 [9] | Bapp [10] | K app [11] |
| --- | --- | --- | --- | --- | --- | --- | --- | --- | --- | --- | --- |
| Cc1c2oc3c(C)ccc(C(=O)N[C@@H]4C(=O)N[C@H](C(C)C)C(=O)N5CCC[C@H]5C(=O)N(C)CC(=O)N(C)[C@@H](C(C)C)C(=O)O[C@@H]4C)c3nc-2c(C(=O)N[C@@H]2C(=O)N[C@H](C(C)C)C(=O)N3CCC[C@H]3C(=O)N(C)CC(=O)N(C)[C@@H](C(C)C)C(=O)O[C@@H]2C)c(NCCCCCN)c1=O | 64% | 0.46 µM | > 4.6 µM | 1.8 mg/kg | 0.85 mg/L (≈ 0.634 µM) | 18 days | – | – | – | – | – |
| Cc1c2oc3c(C)c(OC(=O)c4ccc5ccccc5c4)cc(C(=O)N[C@@H]4C(=O)N[C@H](C(C)C)C(=O)N5CCC[C@@H]5C(=O)N(C)CC(=O)N(C)[C@@H](C(C)C)C(=O)O[C@@H]4C)c3nc-2c(C(=O)N[C@H]2C(=O)N[C@@H](C(C)C)C(=O)N3CCC[C@H]3C(=O)N(C)CC(=O)N(C)[C@H](C(C)C)C(=O)O[C@H]2C)c(N)c1=O | – | – | – | – | – | – | Not measurable | High and variable values | High and variable values | Not measurable | – |
| CCCCCCCOc1cc(C(=O)N[C@@H]2C(=O)N[C@H](C(C)C)C(=O)N3CCC[C@H]3C(=O)N(C)CC(=O)N(C)[C@@H](C(C)C)C(=O)O[C@@H]2C)c2nc3c(C(=O)N[C@@H]4C(=O)N[C@H](C(C)C)C(=O)N5CCC[C@H]5C(=O)N(C)CC(=O)N(C)[C@@H](C(C)C)C(=O)O[C@@H]4C)c(N)c(=O)c(C)c-3oc2c1C | 24% | – | – | 0.9 mg/kg | 3 mg/L (≈ 2.19 µM) | 13 days | – | – | – | – | – |
| CCCCCCCCCCCNc1c(C(=O)N[C@@H]2C(=O)N[C@H](C(C)C)C(=O)N3CCC[C@H]3C(=O)N(C)CC(=O)N(C)[C@@H](C(C)C)C(=O)O[C@@H]2C)c2nc3c(C(=O)N[C@@H]4C(=O)N[C@H](C(C)C)C(=O)N5CCC[C@H]5C(=O)N(C)CC(=O)N(C)[C@@H](C(C)C)C(=O)O[C@@H]4C)ccc(C)c3oc-2c(C)c1=O | – | – | – | 1.15 mg/kg | > 15 mg/L | 10 days | – | – | – | – | – |
| CCCCCCNc1c(C(=O)N[C@@H]2C(=O)N[C@H](C(C)C)C(=O)N3CCC[C@H]3C(=O)N(C)CC(=O)N(C)[C@@H](C(C)C)C(=O)O[C@@H]2C)c2nc3c(C(=O)N[C@@H]4C(=O)N[C@H](C(C)C)C(=O)N5CCC[C@H]5C(=O)N(C)CC(=O)N(C)[C@@H](C(C)C)C(=O)O[C@@H]4C)ccc(C)c3oc-2c(C)c1=O | 0% | – | – | 1.2 mg/kg | 3 mg/L (≈ 2.24 µM) | 11 days | – | – | – | – | – |
| Cc1c2oc3c(C)c(OCc4ccc([N+](=O)[O-])cc4)cc(C(=O)N[C@@H]4C(=O)N[C@H](C(C)C)C(=O)N5CCC[C@@H]5C(=O)N(C)CC(=O)N(C)[C@@H](C(C)C)C(=O)O[C@@H]4C)c3nc-2c(C(=O)N[C@H]2C(=O)N[C@@H](C(C)C)C(=O)N3CCC[C@H]3C(=O)N(C)CC(=O)N(C)[C@H](C(C)C)C(=O)O[C@H]2C)c(N)c1=O | – | – | – | – | – | – | – | High and variable values | High and variable values | Not measurable | 100000 M⁻¹ |
| CCCCCNc1c(C(=O)N[C@@H]2C(=O)N[C@H](C(C)C)C(=O)N3CCC[C@H]3C(=O)N(C)CC(=O)N(C)[C@@H](C(C)C)C(=O)O[C@@H]2C)c2nc3c(C(=O)N[C@@H]4C(=O)N[C@H](C(C)C)C(=O)N5CCC[C@H]5C(=O)N(C)CC(=O)N(C)[C@@H](C(C)C)C(=O)O[C@@H]4C)ccc(C)c3oc-2c(C)c1=O | 18% | – | – | 1.15 mg/kg | 1.6 mg/L (≈ 1.21 µM) | 13 days | – | – | – | – | – |
| Cc1c2oc3c(C)ccc(C(=O)N[C@@H]4C(=O)N[C@H](C(C)C)C(=O)N5CCC[C@H]5C(=O)N(C)CC(=O)N(C)[C@@H](C(C)C)C(=O)O[C@@H]4C)c3nc-2c(C(=O)N[C@@H]2C(=O)N[C@H](C(C)C)C(=O)N3CCC[C@H]3C(=O)N(C)CC(=O)N(C)[C@@H](C(C)C)C(=O)O[C@@H]2C)c(NCCCCN)c1=O | 109% | 0.346 µM | 3.3 µM | 1.8 mg/kg | 0.6 mg/L (≈ 0.452 µM) | 23 days | – | – | – | – | – |
| Cc1c2oc3c(C)c(OC(=O)C45CC6CC(CC(C6)C4)C5)cc(C(=O)N[C@@H]4C(=O)N[C@H](C(C)C)C(=O)N5CCC[C@@H]5C(=O)N(C)CC(=O)N(C)[C@@H](C(C)C)C(=O)O[C@@H]4C)c3nc-2c(C(=O)N[C@H]2C(=O)N[C@@H](C(C)C)C(=O)N3CCC[C@H]3C(=O)N(C)CC(=O)N(C)[C@H](C(C)C)C(=O)O[C@H]2C)c(N)c1=O | – | – | – | – | – | – | Not measurable | – | – | Not measurable | – |
| Cc1c2oc3c(C)c(OCc4ccc(Cl)c(Cl)c4)cc(C(=O)N[C@@H]4C(=O)N[C@H](C(C)C)C(=O)N5CCC[C@@H]5C(=O)N(C)CC(=O)N(C)[C@@H](C(C)C)C(=O)O[C@@H]4C)c3nc-2c(C(=O)N[C@H]2C(=O)N[C@@H](C(C)C)C(=O)N3CCC[C@H]3C(=O)N(C)CC(=O)N(C)[C@H](C(C)C)C(=O)O[C@H]2C)c(N)c1=O | – | – | – | – | – | – | – | High and variable values | High and variable values | Not measurable | 10000 M⁻¹ |
| CCCCCCOc1cc(C(=O)N[C@@H]2C(=O)N[C@H](C(C)C)C(=O)N3CCC[C@@H]3C(=O)N(C)CC(=O)N(C)[C@@H](C(C)C)C(=O)O[C@@H]2C)c2nc3c(C(=O)N[C@H]4C(=O)N[C@@H](C(C)C)C(=O)N5CCC[C@H]5C(=O)N(C)CC(=O)N(C)[C@H](C(C)C)C(=O)O[C@H]4C)c(N)c(=O)c(C)c-3oc2c1C | – | – | – | – | – | – | Not measurable | High and variable values | High and variable values | Not measurable | – |
| Cc1c2oc3c(C)c(OCc4ccc(Cl)cc4)cc(C(=O)N[C@@H]4C(=O)N[C@H](C(C)C)C(=O)N5CCC[C@@H]5C(=O)N(C)CC(=O)N(C)[C@@H](C(C)C)C(=O)O[C@@H]4C)c3nc-2c(C(=O)N[C@H]2C(=O)N[C@@H](C(C)C)C(=O)N3CCC[C@H]3C(=O)N(C)CC(=O)N(C)[C@H](C(C)C)C(=O)O[C@H]2C)c(N)c1=O | – | – | – | – | – | – | – | High and variable values | High and variable values | Not measurable | 100000 M⁻¹ |
| CCCCCCOc1cc(C(=O)N[C@@H]2C(=O)N[C@H](C(C)C)C(=O)N3CCC[C@H]3C(=O)N(C)CC(=O)N(C)[C@@H](C(C)C)C(=O)O[C@@H]2C)c2nc3c(C(=O)N[C@@H]4C(=O)N[C@H](C(C)C)C(=O)N5CCC[C@H]5C(=O)N(C)CC(=O)N(C)[C@@H](C(C)C)C(=O)O[C@@H]4C)c(N)c(=O)c(C)c-3oc2c1C | 24% | – | – | 0.9 mg/kg | 2.5 mg/L (≈ 1.84 µM) | 13 days | – | – | – | – | – |
| CCCCCCCCCNc1c(C(=O)N[C@@H]2C(=O)N[C@H](C(C)C)C(=O)N3CCC[C@H]3C(=O)N(C)CC(=O)N(C)[C@@H](C(C)C)C(=O)O[C@@H]2C)c2nc3c(C(=O)N[C@@H]4C(=O)N[C@H](C(C)C)C(=O)N5CCC[C@H]5C(=O)N(C)CC(=O)N(C)[C@@H](C(C)C)C(=O)O[C@@H]4C)ccc(C)c3oc-2c(C)c1=O | – | – | – | 1.8 mg/kg | 11 mg/L (≈ 7.96 µM) | 10 days | – | – | – | – | – |
| CCCCCCCOc1cc(C(=O)N[C@@H]2C(=O)N[C@H](C(C)C)C(=O)N3CCC[C@@H]3C(=O)N(C)CC(=O)N(C)[C@@H](C(C)C)C(=O)O[C@@H]2C)c2nc3c(C(=O)N[C@H]4C(=O)N[C@@H](C(C)C)C(=O)N5CCC[C@H]5C(=O)N(C)CC(=O)N(C)[C@H](C(C)C)C(=O)O[C@H]4C)c(N)c(=O)c(C)c-3oc2c1C | – | – | – | – | – | – | Not measurable | High and variable values | High and variable values | Not measurable | – |
| Cc1c2oc3c(C)c(OC(=O)c4ccccc4)cc(C(=O)N[C@@H]4C(=O)N[C@H](C(C)C)C(=O)N5CCC[C@@H]5C(=O)N(C)CC(=O)N(C)[C@@H](C(C)C)C(=O)O[C@@H]4C)c3nc-2c(C(=O)N[C@H]2C(=O)N[C@@H](C(C)C)C(=O)N3CCC[C@H]3C(=O)N(C)CC(=O)N(C)[C@H](C(C)C)C(=O)O[C@H]2C)c(N)c1=O | – | – | – | – | – | – | Not measurable | High and variable values | High and variable values | Not measurable | – |
